ChEMBL document CHEMBL1138662, “Macrocyclic diacylglycerol-bis-lactones as conformationally constrained analogues of diacylglycerol-lactones. Interactions with protein kinase C” (J Med Chem, 2004)

Assays:
[1] = Partition coefficient (logP); assay type: physicochemical; conditions: octanol/water
[2] = Displacement of [20-3H]-phorbol 12,13-dibutyrate (PDBU) from recombinant Protein kinase C alpha (C1a/C1b domain) in presence of phosphatidyl serine
Summary of the method: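 Competition binding: displacement of bound [20-3H]phorbol 12,13-dibutyrate from recombinant PKCα isozyme with phosphatidylserine present. IC50 derived by fitting data to a theoretical noncooperative competitive inhibition curve; binding affinity reported as Ki.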

logP [1] | Ki [2] | Compound
7.11 |  | CCCCCCCCCCCCCCCCC/C=C1/CC(CO)(COC(C)=O)OC1=O (stereo not given)
-0.08 | 1800 nM | O=C1CCCCCC/C=C2\CC(CO)(CO1)OC2=O (stereo not given)
5.81 | 10.3 nM | O=C1CCCCCCCCCCCCCCCCCC/C=C2/CC(CO)(CO1)OC2=O (stereo not given)
7.11 | 28 nM | CCCCCCCCCCCCCCCCC/C=C1\CC(CO)(COC(C)=O)OC1=O (stereo not given)
5.25 | 1000 nM | CCCCCCCCCCCCCC(=O)OCC(CO)OC(C)=O (stereo not given)
3.85 | 12.2 nM | O=C1CCCCCCCCCCCCCC/C=C2\CC(CO)(CO1)OC2=O (stereo not given)
4.53 | 138 nM | CCCCCCCCCCCCCC(=O)OCC1(CO)CCC(=O)O1 (stereo not given)
5.81 | 22 nM | O=C1CCCCCCCCCCCCCCCCCC/C=C2\CC(CO)(CO1)OC2=O (stereo not given)
1.88 | 52.7 nM | O=C1CCCCCCCCCC/C=C2/CC(CO)(CO1)OC2=O (stereo not given)
3.85 | 6.07 nM | O=C1CCCCCCCCCCCCCC/C=C2/CC(CO)(CO1)OC2=O (stereo not given)
5.36 | 77.8 nM | CCCCCCCCCCCCC/C=C1\CC(CO)(COC(C)=O)OC1=O (stereo not given)
5.36 | 35.1 nM | CCCCCCCCCCCCC/C=C1/C[C@@](CO)(COC(C)=O)OC1=O (stereo in doubt)
 | 35 nM | CCCCCCCCCCCCC/C=C1/C[C@@](CO)(COC(C)=O)OC1=O (stereo in doubt; 3)

Compound | logP [1] | Ki [2]
CC(C)CC(C/C=C1/CC(CO)(COC(=O)C(C)(C)C)OC1=O)CC(C)C (stereo not given) |  | 2.9 nM
